Env fusion inh – inhibitors of HIV-1 Env-driven cell-cell fusion, primary screen, HeLa-JRFL effector, CEM21 target cells, luciferase | inhibition, % at 12.3 µM | 360,000 tested, 1.1% active | AID 651610, 2012;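 active = mean replicate inhibition score of at least 50 and every replicate individually at or above 50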
CFTR F508del cor – F508del CFTR correction, initial screen, CFBE line, single point; CFBE cells, YFP halide quenching; stimulated with forskolin plus potentiator P3; % fluorescence drop versus neutral controls; activity (quench increase), % at 7.58 µM; 350,000 tested, 0.36% active;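 active = mean added fluorescence quench of at least 8% versus neutral control, with both replicates also reaching 8%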;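 also: cells transiently co-express mutant CFTR-F508del with the halide-sensitive YFP; corrector assay measuring rescue of mutant channel to the surface after 24 h compound exposure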
FN deposit inh – inhibitors of fibronectin matrix deposition, primary screen, AH1F cells, Alexa488-fibronectin fluorescence, plate reader | AH1F fibroblasts, overnight | inhibition, % at 12.6 µM | 350,000 tested, 0.086% active | AID 743247, 2014;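 active = mean inhibition across replicates of 30% or more, regardless of how many single replicates reach that level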
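Assay system: AH1F fibroblasts assembling fluorescent fibronectin matrix; Amount: 10000 AH1F cells per well; Buffer or medium: DMEM, 2% serum; Probe or stimulus: Alexa488-fibronectin, 24 nM final in well; Doses: single compound dose, delivered by pin transfer; Incubation: 1 h adhesion, overnight exposure; Measured by: fluorescence 485/525 nm; Read-out: fibronectin deposition inhibition.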
PAX8 inh HTS – inhibitors of PAX8-driven TPO luciferase reporter, primary screen, RMG-I cells, single concentration. 360,000 tested, 1.2% active. inhibition, % at 12.6 µM. SteadyGlo, 24 h;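 active = mean replicate inhibition at least 60% with every replicate also reaching 60%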;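 also: luciferase light reporting Pax8 driven TPO promoter activity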
PGC1a acetyl inh – inhibitors of PGC1a acetylation signal, primary screen, cell-based, U2OS, AlphaScreen, inhibitor mode; AlphaScreen anti-acetyl-lysine; with virally co-expressed GCN5 acetyltransferase; inhibition, % at 15.6 µM; 350,000 tested, 0.17% active; AID 651687, 2012;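 active = every replicate shows inhibition of at least 40%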
EWS-Fli block – EWS/Fli-driven NR0B1 reporter inhibitors, primary screen, A673 cells, NR0B1 luciferase, luminescence, MLPCN library; 350,000 tested, 0.67% active; inhibition, % at 12.6 µM; viability-normalised; AID 651661, 2012;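 active = mean inhibition of at least 50% after viability correction, with every replicate also passing that limit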;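 also: firefly luciferase signal divided by Alamar Blue viability fluorescence both relative to DMSO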
Numbers stand for hits; [ ] = remark or other dose. Hits are enriched below; roughly 2.3% of the tested compounds scored in any of these assays.

`O=C(C[C@@H]1C[C@@H]2c3cc(NC(=O)C4CCOCC4)ccc3O[C@@H]2[C@H](CO)O1)NCc1ccccc1F` gave Env fusion inh 71[16.7 µM], CFTR F508del cor inactive, FN deposit inh inactive, PAX8 inh HTS inactive, PGC1a acetyl inh inactive and EWS-Fli block inactive.
For Brc1ccc2ncnc(NCc3ccco3)c2c1 the results were Env fusion inh 67, FN deposit inh inactive, PAX8 inh HTS inactive and PGC1a acetyl inh inactive.
O=C1CN(S(=O)(=O)Cc2ccccc2)C[C@@H]2[C@@H](c3ccc(C#Cc4ccc(F)cc4)cc3)[C@@H](CO)N12 was read as CFTR F508del cor inactive, FN deposit inh inactive, PAX8 inh HTS 105.9, PGC1a acetyl inh inactive and EWS-Fli block inactive.
For Cc1ccc(S(=O)(=O)Nc2ccc3c(c2)C(=O)N([C@H](C)CO)C[C@@H](C)[C@@H](CN(C)S(=O)(=O)c2ccc(Cl)cc2)OCCCC[C@H](C)O3)cc1 the results were Env fusion inh inactive, CFTR F508del cor inactive, FN deposit inh inactive, PAX8 inh HTS inactive, PGC1a acetyl inh inactive and EWS-Fli block inactive.
Cc1ccccc1S(=O)(=O)N[C@H]1CC[C@H](CCn2cc(Cc3ccccc3)nn2)O[C@@H]1CO was read as Env fusion inh inactive, CFTR F508del cor inactive, FN deposit inh inactive, PAX8 inh HTS inactive, PGC1a acetyl inh 60.9 and EWS-Fli block inactive.
Screening C[C@@H]1CN([C@H](C)CO)C(=O)c2cc(NS(=O)(=O)c3ccc(Cl)cc3)ccc2O[C@@H](C)CCCCO[C@@H]1CN(C)S(=O)(=O)c1ccc(Cl)cc1 returned Env fusion inh inactive, CFTR F508del cor inactive, FN deposit inh inactive, PAX8 inh HTS inactive, PGC1a acetyl inh inactive and EWS-Fli block inactive.
COc1ccc(-c2sc3ccc(N4CCOCC4)cc3c2C#CCCO)cc1 was read as Env fusion inh inactive, CFTR F508del cor inactive, FN deposit inh inactive, PAX8 inh HTS 65, PGC1a acetyl inh inactive and EWS-Fli block inactive.
CCOC(=O)/C=C1\SCC(=O)N1CC(=O)Nc1ccc(OC)c(OC)c1 was read as PGC1a acetyl inh inactive.
CN(Cc1cnn(-c2ccccc2)c1)C(=O)c1cccc(S(=O)(=O)N(C)c2ccccc2)c1 was read as Env fusion inh inactive, CFTR F508del cor inactive, PAX8 inh HTS inactive, PGC1a acetyl inh inactive and EWS-Fli block inactive.
Cc1ccc(S(=O)(=O)N(C)C[C@@H]2Oc3cc(C#CC4CCCC4)ccc3S(=O)(=O)N([C@H](C)CO)C[C@H]2C)cc1 was read as Env fusion inh 58[16.7 µM], CFTR F508del cor inactive, FN deposit inh inactive, PGC1a acetyl inh inactive and EWS-Fli block inactive.
For COc1cccc(S(=O)(=O)N[C@@H]2CC[C@H](CCn3cc(-c4ccccc4)nn3)O[C@@H]2CO)c1 the results were Env fusion inh inactive, CFTR F508del cor inactive, PAX8 inh HTS inactive, PGC1a acetyl inh inactive and EWS-Fli block 52.7.
C[C@H](CO)N1C[C@H](C)[C@@H](CN(C)C(=O)C2CC2)Oc2ncc(C#CC3(O)CCCC3)cc2C1=O was read as Env fusion inh inactive, CFTR F508del cor inactive, PGC1a acetyl inh inactive and EWS-Fli block inactive.
`CCn1c(SCC(=O)N/N=C/c2ccc(O)c(OC)c2)nc2ccccc21` gave Env fusion inh inactive, CFTR F508del cor 8.3, PAX8 inh HTS inactive and EWS-Fli block inactive.
For COc1ncccc1C(=O)NC1CCCc2c1cnn2-c1ccc(C)c(C)c1 (stereo not drawn) the results were Env fusion inh inactive, CFTR F508del cor inactive, FN deposit inh 30.8, PAX8 inh HTS inactive, PGC1a acetyl inh inactive and EWS-Fli block inactive.
Screening C[C@@H]1CN([C@H](C)CO)C(=O)Cc2cc(NC(=O)C3CCCCC3)ccc2O[C@@H]1CN(C)Cc1ccccc1 returned CFTR F508del cor inactive, PAX8 inh HTS inactive, PGC1a acetyl inh inactive and EWS-Fli block inactive.
Screening CC(C)(C)NC(=O)C(c1ccncc1)n1c(=O)c(-c2cc3ccccc3[nH]2)nc2ccccc21 (stereo not drawn) returned Env fusion inh 58, CFTR F508del cor inactive, FN deposit inh inactive, PAX8 inh HTS inactive and EWS-Fli block inactive.
`COC(=O)c1ccc(/C=C/c2nc3ccccc3c(=O)[nH]2)cc1` gave Env fusion inh inactive, CFTR F508del cor inactive, FN deposit inh inactive, PAX8 inh HTS inactive and EWS-Fli block inactive.
`CCOC(=O)C(C)n1cnc2c(nnn2-c2ccc(C)cc2)c1=O` (stereo not drawn) gave Env fusion inh inactive and PGC1a acetyl inh 66.7.
CO[C@@H]1CN(C)C(=O)c2ccc(NC(=O)CC(F)(F)F)cc2OC[C@H](C)N(C(=O)C2CCCCC2)C[C@H]1C was read as FN deposit inh inactive.
`CCC(=O)Nc1ccc2c(c1)C(=O)N(C)C[C@H](OC)[C@H](C)CN(CCc1ccccc1)[C@@H](C)CO2` gave Env fusion inh inactive, CFTR F508del cor inactive, FN deposit inh inactive, PAX8 inh HTS inactive, PGC1a acetyl inh inactive and EWS-Fli block inactive.
O=C(Nc1cccc(F)c1)N[C@@H]1CC[C@@H](CCNS(=O)(=O)c2cccc(Cl)c2)O[C@@H]1CO was read as Env fusion inh inactive, CFTR F508del cor inactive, PAX8 inh HTS 107, PGC1a acetyl inh inactive and EWS-Fli block inactive.
CCN(CC)C1=CC(=[N+]2CCCC2)CC(C)(C)C1 was read as Env fusion inh inconclusive, FN deposit inh inactive and PAX8 inh HTS inactive.
For Cc1cnc(C=NNC(N)=S)c2cccc(N)c12 the results were Env fusion inh inactive, CFTR F508del cor inactive, FN deposit inh inactive, PAX8 inh HTS inactive, PGC1a acetyl inh inactive and EWS-Fli block inactive.
Screening C[C@H]1CN([C@@H](C)CO)C(=O)c2cc(-c3ccccc3)cnc2O[C@@H]1CN(C)C(=O)c1cccc(F)c1 returned Env fusion inh inactive, CFTR F508del cor inactive, FN deposit inh 38, PGC1a acetyl inh inactive and EWS-Fli block inactive.
For COc1ccc2c(c1)/C(=C/c1cc(OC)c(OC)c(OC)c1)C(=O)N2 the results were Env fusion inh inactive, CFTR F508del cor 13, FN deposit inh inactive, PAX8 inh HTS inactive, PGC1a acetyl inh inactive and EWS-Fli block 63.
CCc1ccc(-c2nc(CN3CCC(C(=O)NCCc4ccc(OC)c(OC)c4)CC3)c(C)o2)cc1 was read as Env fusion inh 68, FN deposit inh inactive and PGC1a acetyl inh inactive.
`CS(=O)(=O)Nc1ccc2c(c1)[C@@H]1C[C@@H](CC(=O)N3CCOCC3)O[C@H](CO)[C@@H]1O2` gave CFTR F508del cor inactive, FN deposit inh inactive, PGC1a acetyl inh inactive and EWS-Fli block inactive.
For O=C1c2ccccc2-c2onc3ccc(N4CCCC4)c1c23 the results were Env fusion inh inactive, CFTR F508del cor inactive, FN deposit inh inactive, PAX8 inh HTS inactive, PGC1a acetyl inh inactive and EWS-Fli block inactive.
`O=C(c1ccccc1F)N1CCCC(C(=O)N2CCN(c3ccccc3)CC2)C1` (stereo not drawn) gave Env fusion inh inactive, CFTR F508del cor inactive, FN deposit inh inactive, PAX8 inh HTS inactive and EWS-Fli block inactive.
N#CC1=C(N)Oc2ccc3ccccc3c2C1c1cccnc1 (stereo not drawn) was read as Env fusion inh inactive, CFTR F508del cor inconclusive, FN deposit inh inactive, PAX8 inh HTS inactive and EWS-Fli block 54.
Screening CC(C)c1cn(CC[C@H]2CC[C@@H](NS(=O)(=O)c3ccc(Cl)cc3)[C@@H](CO)O2)nn1 returned Env fusion inh inactive, CFTR F508del cor inactive, PAX8 inh HTS inactive, PGC1a acetyl inh inactive and EWS-Fli block inactive.
Cc1onc(-c2ccccc2Cl)c1C(=O)N1CCN(C=O)CC1 was read as Env fusion inh inactive, CFTR F508del cor inactive, FN deposit inh inactive and PAX8 inh HTS inactive.
